Test results published in PubChem BioAssay AID588734 (Vanderbilt Specialized Chemistry Center, 2011).
The source made the active and inactive calls.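 The calls were made as follows: active = compound moving the glutamate curve by at least twofold either way, or glutamate peak under 75% or over 125%; inactive = the rest.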

Target: Metabotropic glutamate receptor 4 (Rattus norvegicus) (UniProt P31423)
Assay: rat mGlu4 allosteric modulation, glutamate curve shift, profiling panel, selectivity assay for mGlu5 PAM project, thallium flux, HEK/GIRK cells (AID 588734)
Details: glutamate CRC shift, at 10 µM; Emax: measured here: glutamate max response with compound
How it was run: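 Material: HEK/GIRK cells stably expressing rat mGlu4 receptor | Reagent: Glutamate concentration-response curve as agonist stimulus | Dosing: Single test compound dose, 10 µM final | Schedule: Dye loading for 45 min at 37 °C | Signal: Thallium influx measured as slope of dye fluorescence | Control set: Compound-free glutamate curve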

Metabotropic glutamate receptor 4 (Rattus norvegicus), sequence (P31423 whole entry, looked up): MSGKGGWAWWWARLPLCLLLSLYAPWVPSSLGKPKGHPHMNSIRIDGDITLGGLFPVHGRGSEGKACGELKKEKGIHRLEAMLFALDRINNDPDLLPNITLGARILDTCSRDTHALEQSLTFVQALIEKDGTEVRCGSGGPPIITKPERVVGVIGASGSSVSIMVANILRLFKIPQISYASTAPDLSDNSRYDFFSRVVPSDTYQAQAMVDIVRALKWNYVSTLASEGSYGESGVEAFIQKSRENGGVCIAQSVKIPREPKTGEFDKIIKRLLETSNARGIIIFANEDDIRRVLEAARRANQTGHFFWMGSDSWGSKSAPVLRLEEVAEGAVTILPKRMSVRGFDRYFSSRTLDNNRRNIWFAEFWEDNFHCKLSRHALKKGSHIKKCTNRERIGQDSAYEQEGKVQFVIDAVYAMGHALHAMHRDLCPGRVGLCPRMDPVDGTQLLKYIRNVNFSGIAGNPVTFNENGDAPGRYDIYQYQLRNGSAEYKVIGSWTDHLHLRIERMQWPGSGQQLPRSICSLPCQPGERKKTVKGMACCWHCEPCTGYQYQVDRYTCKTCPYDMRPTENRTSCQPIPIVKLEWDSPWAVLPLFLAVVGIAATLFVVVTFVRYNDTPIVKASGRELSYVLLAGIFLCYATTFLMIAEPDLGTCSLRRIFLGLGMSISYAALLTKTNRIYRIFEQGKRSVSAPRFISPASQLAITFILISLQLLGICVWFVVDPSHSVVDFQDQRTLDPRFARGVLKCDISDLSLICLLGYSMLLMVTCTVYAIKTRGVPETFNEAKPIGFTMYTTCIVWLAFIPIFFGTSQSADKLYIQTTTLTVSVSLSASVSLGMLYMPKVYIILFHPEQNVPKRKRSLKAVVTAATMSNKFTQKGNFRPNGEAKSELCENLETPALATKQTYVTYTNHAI

Row | SMILES | Emax | fold shift
1 | C[C@@H](NC(=O)c1ccc(C#Cc2cccc(F)c2)cn1)C(C)(C)O | 90% | 0.88 (inactive)
2 | CC1(NC(=O)c2ccc(C#Cc3cccc(F)c3)cn2)COC1 | 93% | 1 (inactive)
